Screens as filed in PubChem BioAssay.
DAGLB inh: diacylglycerol lipase beta (human) inhibition | Q8NCG7 | 340,000 tested, 0.059% active | AID 504411 | HEK293T DAGLB membrane lysate, EnzChek fluorogenic substrate | inhibition, % at 5.17 µM; in the data active = inhibition above about 34%;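 also: 0% = enzyme with vehicle and 100% = wells lacking enzyme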
Target sequence (Q8NCG7 whole entry, looked up): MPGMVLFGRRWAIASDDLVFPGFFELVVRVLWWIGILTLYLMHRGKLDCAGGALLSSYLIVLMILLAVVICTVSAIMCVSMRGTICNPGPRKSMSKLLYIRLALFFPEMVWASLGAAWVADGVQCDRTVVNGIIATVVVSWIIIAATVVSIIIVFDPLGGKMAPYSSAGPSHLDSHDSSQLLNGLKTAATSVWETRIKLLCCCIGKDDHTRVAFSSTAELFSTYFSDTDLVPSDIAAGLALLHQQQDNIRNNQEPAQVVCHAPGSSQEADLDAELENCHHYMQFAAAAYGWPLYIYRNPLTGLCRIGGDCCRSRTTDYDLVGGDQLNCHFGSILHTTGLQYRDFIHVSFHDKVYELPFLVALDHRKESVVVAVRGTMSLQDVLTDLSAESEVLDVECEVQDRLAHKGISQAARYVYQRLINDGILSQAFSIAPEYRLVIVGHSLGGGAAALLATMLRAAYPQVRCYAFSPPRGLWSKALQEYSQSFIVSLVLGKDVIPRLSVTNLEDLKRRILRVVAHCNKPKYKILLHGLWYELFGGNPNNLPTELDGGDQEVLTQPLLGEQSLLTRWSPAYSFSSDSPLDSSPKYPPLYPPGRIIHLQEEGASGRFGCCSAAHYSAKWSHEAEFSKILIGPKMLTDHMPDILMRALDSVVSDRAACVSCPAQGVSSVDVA
SKN-1 block: C. elegans SKN-1 inhibition; C. elegans VP596 Pgst-4::GFP/RFP ratio, acrylamide-induced, 24 h; inhibition, % at 21.8 µM; 360,000 tested, 0.49% active; AID 624304;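 active = interference check ratio from 0.5 to 1.5 plus GFP to RFP signal ratio inhibition reaching or exceeding a fixed threshold, cut at about 30% in these data, passing the limit was not always enough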
MT1-MMP act inh: blocks activation of human MT1-MMP | HT1080 RFP-PRO-GFP cells, GFP/RFP ratio fluorescence, overnight; percent of plate control window, DMSO zero | GFP/RFP ratio change, % at 20 µM | 360,000 tested, 0.061% active | AID 651647;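 active = GFP/RFP ratio change of at least 30% with cell ATP level not reduced by more than half and red fluorescence within 50% of control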
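Test system: HT1080 cells expressing an RFP-PRO-GFP fluorescent reporter construct / Compound dosing: single-point 20 µM compound, 1% DMSO / Schedule: cells overnight before dosing, compound overnight, 37 °C, 5% CO2 / Evaluation: GFP/RFP fluorescence ratio / Control set: DMSO and RFP-L50D-GFP cell wells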
MsrA inh: bovine MsrA inhibition. purified bovine MsrA, absorbance read-out. inhibition, % at 15.5 µM. 360,000 tested, 0.75% active; in the data active = inhibition above about 4.5%;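 also: 0% = vehicle wells with enzyme and 100% = reference inhibitor wells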
MIN6 prolif-1: induces beta-cell replication in MIN6 cells; proliferation, % at 10 µM; MIN6 cells proliferation, ATPlite luminescence, 48 h; cells starved in 0.2% serum; 100% = growth in 10% serum; 330,000 tested, 0.29% active;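 active = compounds whose signal lies at least 3.5 SD above the mean of all wells on their plate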;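 also: 0% = DMSO-treated cells in low-serum medium and 100% = 10% serum control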
bovine MsrA act: bovine methionine sulfoxide reductase A activation; 360,000 tested, 0.3% active; AID 602163; purified bovine MsrA, absorbance read-out; activation, % at 10.6 µM; in the data active = activation above about 7.5%;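 also: 0% = vehicle and 100% = reference activator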
MIN6 prolif-2: confirmation of inducers of beta-cell replication in MIN6 cells; shares compounds with MIN6 prolif-1; MIN6 beta-cell proliferation, ATPlite luminescence, 48 h; cells kept in 0.2% serum; scaled between 0.2% and 10% serum; proliferation increase, % at 50 µM; 920 tested, under 10 active; AID 463095;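 active = proliferation increase above 40% at any of the four tested concentrations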
* hit, by the source's call; · = not tested or not shown. Sampled rows, rich in hits. Any-hit rate of the full collection: about 1.8%.

SMILES	DAGLB inh	SKN-1 block	MT1-MMP act inh	MsrA inh	MIN6 prolif-1	bovine MsrA act	MIN6 prolif-2
O=C(N/N=C/c1c[nH]c2ccccc12)c1ccc(Br)cc1	-2.7	5.7	3.2	3.0	-2.1	-7.0	·
COc1ccc(C2(C)NC(=O)N(Cc3cc(Cl)cc4c3OCOC4)C2=O)cc1OC (stereo not drawn)	1.4	-16.3	-1.9	-0.8	15.1*	-2.4	-5.8
CC(C)n1ncc2c(C(=O)NCc3cccnc3)cc(C3CC3)nc21	-0.6	2.0	3.6	-0.1	11.4*	-0.3	-1.9
COC(=O)c1ccc(CO/N=C/c2ccc(OC)cc2OC)cc1	-15.1	-5.6	4.3	-0.6	8.0*	-1.9	-0.1
Oc1ccccc1-c1csc(-c2ccccc2)n1	-10.7	19.4	-16.4	2.0	0.2	-8.6	·
COc1ccccc1N1CCN(C(=O)CN(C)S(=O)(=O)c2ccc3c(c2)c(=O)n(C)c(=O)n3C)CC1	-0.6	8.9	-1.6	0.5	6.9*	-2.2	-1.4
COc1ccc(OCc2cc(C(=O)N(Cc3nccn3C)C(C)C)no2)c2ccccc12	4.3	15.2	-4.0	0.9	11.9*	-0.4	-6.3
CC(C)c1nc2oc3c(NCc4ccccn4)ncnc3c2c2c1COC(C)(C)C2	-0.2	-10.9	-2.8	0.4	7.4*	-1.6	0.4
CC1=C(C(=O)N2CCCCCC2)CC(CC(=O)NCc2cccc3ccccc23)C(=O)N1CCC1=CCCCC1 (stereo not drawn)	·	1.0	-1.8	1.7	·	-1.9	·
COc1cc(CCC(C)=O)ccc1OC(=O)c1c(-c2c(F)cccc2Cl)noc1C	·	·	·	0.5	·	·	·
Cc1c(NC(=O)C(C)OC(=O)CC2CC3CCC2C3)c(=O)n(-c2ccccc2)n1C (stereo not drawn)	0.5	-15.0	1.9	-1.1	9.1*	-1.1	-1.5
Cc1cc2occ(CC(=O)N(CC(C)C)c3c(N)n(Cc4ccccc4)c(=O)[nH]c3=O)c2cc1C	7.7	0.0	-6.6	-0.9	-0.8	-1.0	·
CCn1nc(NC(=O)c2cccs2)c2cc3ccccc3nc21	0.4	6.7	0.2	-0.6	8.2*	-4.2	-6.1
CC(=O)Nc1ccc(Nc2ccc3nonc3c2[N+](=O)[O-])cc1	3.2	3.8	7.7	0.6	0.9	-3.2	·
COc1ccc2c(c1)[C@@H](NC(=O)C(F)(F)F)[C@@H]1CCCC[C@]21c1ccccc1	·	·	·	0.7	·	·	·
O=C(N/N=C1\CCCc2ccccc21)c1ccccc1Cl	0.3	11.5	0.7	-0.8	0.3	-1.4	·
CCOC(=O)c1cccc(NC(=O)c2cccnc2)c1	1.2	8.1	4.0	-0.6	-0.9	-8.5	·
CC(C)C[C@@H]1COc2cc(NCCCN3CCOCC3)ccc2S(=O)(=O)N1	·	·	·	1.2	·	·	·
CCN(CC)C(=O)Oc1cc(COC)nc(-c2ccccc2)n1	·	-13.1	-1.0	-1.1	5.3*	-2.0	1.2
O=C(Nc1ccnc(=O)[nH]1)c1sc2ccccc2c1Cl	2.5	-4.2	-5.2	1.1	-0.2	-1.4	·
O=C(CCN1C(=O)COc2ccccc21)NCCN1CCN(c2ccccc2F)CC1	2.4	7.1	-1.7	-1.1	6.7*	-1.6	-2.1
Cc1nn2cc(-c3ccc(-c4ccccc4)cc3)nc2s1	-1.7	-4.7	-17.0	0.2	-0.5	-1.9	·
Cc1cccn2c(=O)c3cc(C(=O)NCCc4ccccc4)sc3nc12	-0.3	9.8	-1.1	1.8	7.4*	-1.3	0.5
CCOC(=O)C1=C(C(=O)OCC)C2N(Cc3ccc(C#N)cc3)c3ccccc3[C@@]23C[C@@H](C(=O)OC)N(S(=O)(=O)c2ccc(C)cc2)C3=N1 (stereo partly drawn)	·	·	·	2.1	·	·	·
O=C(N/N=C/c1ccccc1)c1ccco1	0.8	-8.3	3.8	1.1	-0.9	6.9	·
COc1cc(C=Nc2cccc([N+](=O)[O-])c2C)ccc1OC(C)=O	1.8	-13.6	5.9	-0.4	6.4*	-3.7	-0.4
CCOCCCn1c(=NC(=O)c2cccs2)c(C#N)cc2c(=O)n3ccccc3nc21	0.9	-6.5	6.7	-0.5	13.5*	-3.3	3.1
